Experiments:
X = X (Homo sapiens, UniProt P28074); assay: In vitro proteasome activity assay, purified human 20S proteasome, Ac-WLA-AMC; format: biochemical
LMP7 = LMP7 (Homo sapiens, UniProt P28062); assay: In-cellulo LMP7 inhibition in RPMI-8226/ABCB1 vs parental RPMI-8226 cells; format: cell-based; conditions: Supple. Table S1
Method in brief: (§1)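 Lysates (14,000 g, 20 min, 4 °C; 5 μg protein) in 20 mM Tris-HCl, 0.5 mM EDTA, 0.035% SDS, pH 8.0, received Ac-PAL-AMC (LMP2) or Ac-ANW-AMC (LMP7), each at 100 μM. Fluorescence (ex 360/em 460 nm) was read every minute for 1 h. IC50s were compared between lines.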

ABCG2 = biological target: T1, ABCG2 (Homo sapiens, UniProt Q9UNQ0); assay: ABCG2 interaction assay; format: cell-based; conditions: MDCKII/ABCG2 cells, PhA 1 μM; DB-60 (20) 2 or 5 μM, Ko143 0.2 μM
T1 sequence (Q9UNQ0 1-655): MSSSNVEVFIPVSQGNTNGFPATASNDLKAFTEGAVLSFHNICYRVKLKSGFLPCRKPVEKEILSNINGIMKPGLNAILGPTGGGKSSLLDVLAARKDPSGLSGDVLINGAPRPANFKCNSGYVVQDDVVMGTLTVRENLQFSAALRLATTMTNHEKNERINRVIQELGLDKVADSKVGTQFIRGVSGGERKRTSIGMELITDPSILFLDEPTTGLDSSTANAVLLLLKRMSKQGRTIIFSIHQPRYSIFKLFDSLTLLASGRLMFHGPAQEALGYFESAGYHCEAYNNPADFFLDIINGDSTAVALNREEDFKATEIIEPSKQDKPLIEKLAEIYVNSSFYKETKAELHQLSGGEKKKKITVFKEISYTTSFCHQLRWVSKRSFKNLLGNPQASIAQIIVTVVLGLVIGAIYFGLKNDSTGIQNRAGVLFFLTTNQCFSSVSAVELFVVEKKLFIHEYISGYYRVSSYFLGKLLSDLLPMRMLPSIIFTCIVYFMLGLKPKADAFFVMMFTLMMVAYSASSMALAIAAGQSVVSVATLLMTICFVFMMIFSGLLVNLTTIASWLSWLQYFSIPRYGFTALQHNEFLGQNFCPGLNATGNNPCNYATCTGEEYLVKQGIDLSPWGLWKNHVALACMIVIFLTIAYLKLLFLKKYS

[1] = In vitro metabolic stability in mouse whole blood; format: in vitro ADME; conditions: ICR mice, 1 μM, 0, 10 and 30 min, compared with YU102
Method in brief: (§2)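 Matrices came from male 7-week-old ICR mice: whole blood with 25 IU/mL heparin, and liver homogenised in ice-cold PBS (2.5 mL/g). After pre-incubation at 37 °C, test compound was added to 1 μM final. Sampling was at 0, 10 and 30 min for blood and 0, 10 and 20 min for liver. […] Remaining drug was measured by LC-MS/MS.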

[2] = In vitro metabolic stability in mouse liver homogenates; format: in vitro ADME; conditions: ICR mice, 1 μM, 0, 10 and 20 min, compared with YU102
Method in brief: as §2

IL-1α [3] = assay: IL-1α release by LPS-activated BV-2 cells; format: cell-based, murine; conditions: LPS 1 μg/mL
Method in brief: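 BV-2 microglia were stimulated with LPS (1 μg/mL). IL-1α in the culture supernatants was measured by sandwich ELISA. Supernatants and standards (seven serial twofold dilutions) sat overnight at 4 °C on capture-antibody plates, then went through detection antibody (1 h), avidin-HRP (30 min), substrate, and a 2N H2SO4 stop. A450 was read. Three technical replicates, SD shown.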

LMP2 [4] = biological target: LMP2 (Mus musculus, UniProt P28076); assay: LMP2 activity in brain homogenates after single intravenous dosing; format: in vivo; conditions: ICR mice, single intravenous dosing 10 mg/kg, 1-hour post-dosing
Tg2576 mice = assay: Morris water maze, probe trial and passive avoidance in Tg2576 mice; format: in vivo, mouse; conditions: 10 mg/kg twice weekly for 3 weeks
Method in brief: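 Tg2576 mice (9-month-old, acclimatised one month) were injected with 10 mg/kg twice weekly for 3 weeks. Morris water maze training ran on days 1–5: hidden platform 1–1.5 cm below 25 ± 1 °C water, three 60-s trials daily from randomised starts. The probe trial on day 6 tracked swimming for 60 s and recorded time in the former platform quadrant by video. Student's t-test, n=5.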

IL-1α [5] = assay: Serum IL-1α levels in Tg2576 mice; format: in vivo, mouse; conditions: 10 mg/kg twice weekly for 3 weeks, vs vehicle
Method in brief: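 Serum from 9-month-old Tg2576 mice (dosed or vehicle) diluted 1:5, then incubated with IL-1α standards (seven serial twofold dilutions) on capture-antibody-coated plates for 2 h at room temperature. Five washes, detection antibody 1 h, avidin-HRP 30 min, five washes, substrate, stop with 2N H2SO4. Absorbance read at 450 nm; n=3.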

[6] = test system: retinal pigment epithelium (RPE); assay: RPE flat mounts, anti-β-catenin immunostaining; format: in vivo, mouse
Method in brief: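 After behaviour testing, eyes from treated Tg2576 mice and from age-matched non-transgenic ICR mice were fixed in 4% paraformaldehyde (1 h, RT). Eyecups were dissected, retina removed, and RPE sheets permeabilised (0.2% Triton X-100, 15 min) and blocked (3% BSA, 1 h). Sheets were stained with anti-β-catenin (1:100, overnight 4 °C), then Alexa 555 secondary (1:1000, 2 h RT), and imaged by confocal microscopy. Images are representative of 3 independent replicates.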

[7] = Observation of overt toxicity during treatment; format: in vivo; conditions: Tg2576 or non-transgenic ICR mice during the test period
LMP2 [8] = biological target: T2, LMP2 (Homo sapiens, UniProt P28065); assay: In-cellulo LMP2 inhibition in RPMI-8226/ABCB1 vs parental RPMI-8226 cells; format: cell-based; conditions: either cell line
Method in brief: as §1

LMP2 [9] = biological target: T2, LMP2; assay: In vitro proteasome activity assay, purified human 20S proteasome, Ac-PAL-AMC; format: biochemical; conditions: P3-proline substitution of 21, purified proteasome

Compound	IC50 (X) [µM]	LMP2 inhibitory potency compared with 21 (LMP2 [9])	also measured
CC(C)C[C@H](NC(=O)[C@@H]1Cc2ccc(cc2)OCCCCCCC(=O)N2CCC[C@H]2C(=O)N1)C(=O)[C@@]1(C)CO1 [compound 16, (1^2S,4S)-N-((S)-4-Methyl-1-((R)-2-methyloxiran-2-yl)-1-oxopentan-2-yl)-2,14-dioxo-7-oxa-3-aza-1(2,1)-pyrrolidina-6(1,4)-benzenacyclotetradecaphane-4-carboxamide]	> 10	–	–
C[C@]1(C(=O)[C@H](Cc2ccccc2)NC(=O)[C@@H]2Cc3ccc(cc3)OCCCCCCCC(=O)N3CCC[C@H]3C(=O)N2)CO1 [compound 20, (1^2S,4S)-N-((S)-1-((R)-2-Methyloxiran-2-yl)-1-oxo-3-phenylpropan-2-yl)-2,15-dioxo-7-oxa-3-aza-1(2,1)-pyrrolidina-6(1,4)-benzenacyclopentadecaphane-4-carboxamide]	–	–	fold decrease of LMP7 inhibition, RPMI-8226/ABCB1 vs parental RPMI-8226 (LMP7): ~ 2 fold; inhibition of the ABCG2-mediated efflux of PhA (cellular accumulation of PhA) (ABCG2): no inhibition of the ABCG2-mediated efflux of PhA; metabolic stability in whole blood [1]: greater metabolic stability than YU102; stability in liver homogenates [2]: superior to YU102; release of IL-1α by LPS-activated microglial BV-2 cells (IL-1α [3]): decreased the release of IL-1α; inhibition of LMP2 activity in brain homogenates (LMP2 [4]): no appreciable inhibition of the LMP2 activity; probe trial: percentage of time spent in the target quadrant (Tg2576 mice; day 6, vs control): higher than control mice; passive avoidance test: step-through latency (Tg2576 mice; days 7-8, vs control): performed better in a fear-aggravated test (passive avoidance) than control mice; serum levels of IL-1α (IL-1α [5]): lower in Tg2576 mice receiving DB-60 (20) treatment than the control mice; RPE structure in Tg2576 mice ([6]; Tg2576 mice after behavior tests, anti-β-catenin staining): displayed the orderly structure; RPE structural integrity in non-transgenic ICR mice ([6]; age-matching non-transgenic ICR mice treated with DB-60 (20)): not affected; overt toxicity [7]: No sign of overt toxicity
C[C@]1(C(=O)[C@H](Cc2ccccc2)NC(=O)[C@@H]2COCCCCCC(=O)N3CCC[C@H]3C(=O)N2)CO1 [compound 25, (3S,15aS)-N-((S)-1-((R)-2-Methyloxiran-2-yl)-1-oxo-3-phenylpropan-2-yl)-1,11-dioxotetradecahydropyrrolo[2,1-f][1]oxa[4,7]diazacyclotridecine-3-carboxamide]	> 10	–	–
CC(C)C[C@H](NC(=O)[C@@H]1COCCCCCC(=O)NCC(=O)N2CCC[C@H]2C(=O)N1)C(=O)[C@@]1(C)CO1 [compound 26, (3S,18aS)-N-((S)-4-Methyl-1-((R)-2-methyloxiran-2-yl)-1-oxopentan-2-yl)-1,11,14-trioxohexadecahydro-6H-pyrrolo[2,1-f][1]oxa[4,7,10]triazacyclohexadecine-3-carboxamide]	> 10	–	LMP2 inhibition in RPMI-8226/ABCB1 and parental RPMI-8226 cells (LMP2 [8]): no LMP2 inhibition in either cell line
CC(C)C[C@H](NC(=O)[C@@H]1COCCCCCCC(=O)NCC(=O)N2CCC[C@H]2C(=O)N1)C(=O)[C@@]1(C)CO1 [compound 27, (3S,19aS)-N-((S)-4-Methyl-1-((R)-2-methyloxiran-2-yl)-1-oxopentan-2-yl)-1,12,15-trioxooctadecahydropyrrolo[2,1-f][1]oxa[4,7,10]triazacycloheptadecine-3-carboxamide]	> 10	–	LMP2 inhibition in RPMI-8226/ABCB1 and parental RPMI-8226 cells (LMP2 [8]): no LMP2 inhibition in either cell line
CC(C)C[C@H](NC(=O)[C@@H]1COCCCCCC(=O)N2C[C@H](F)C[C@H]2C(=O)N1)C(=O)[C@@]1(C)CO1 [compound 32, (3S,14S,15aS)-14-Fluoro-N-((S)-4-methyl-1-((R)-2-methyloxiran-2-yl)-1-oxopentan-2-yl)-1,11-dioxotetradecahydropyrrolo[2,1-f][1]oxa[4,7]diazacyclotridecine-3-carboxamide]	> 10	substantial decrease in the LMP2 inhibitory potency	–
CC(C)C[C@H](NC(=O)[C@@H]1COCCCCCC(=O)N2CC(F)(F)C[C@H]2C(=O)N1)C(=O)[C@@]1(C)CO1 [compound 33, (3S,15aS)-14,14-Difluoro-N-((S)-4-methyl-1-((R)-2-methyloxiran-2-yl)-1-oxopentan-2-yl)-1,11-dioxotetradecahydropyrrolo[2,1-f][1]oxa[4,7]diazacyclotridecine-3-carboxamide]	> 10	LMP2 inhibitory potency similar to 21	–
CC(C)C[C@H](NC(=O)[C@@H]1COCCCCCC(=O)N2CCC[C@@]2(C)C(=O)N1)C(=O)[C@@]1(C)CO1 [compound 34, (3S,15aS)-15a-Methyl-N-((S)-4-methyl-1-((R)-2-methyloxiran-2-yl)-1-oxopentan-2-yl)-1,11-dioxotetradecahydropyrrolo[2,1-f][1]oxa[4,7]diazacyclotridecine-3-carboxamide]	> 10	substantial decrease in the LMP2 inhibitory potency	–
CC(C)C[C@H](NC(=O)[C@@H]1COCCCCCC(=O)N2CC[C@H]2C(=O)N1)C(=O)[C@@]1(C)CO1 [compound 35, (10S,13S)-N-((S)-4-Methyl-1-((R)-2-methyloxiran-2-yl)-1-oxopentan-2-yl)-2,12-dioxo-8-oxa-1,11-diazabicyclo[11.2.0]pentadecane-10-carboxamide]	> 10	LMP2 inhibitory potency similar to 21	–
CC(C)C[C@H](NC(=O)[C@@H]1COCCCCCC(=O)N2CCCC[C@H]2C(=O)N1)C(=O)[C@@]1(C)CO1 [compound 36, (3S,16aS)-N-((S)-4-Methyl-1-((R)-2-methyloxiran-2-yl)-1-oxopentan-2-yl)-1,11-dioxotetradecahydro-2H-pyrido[2,1-f][1]oxa[4,7]diazacyclotridecine-3-carboxamide]	> 10	substantial decrease in the LMP2 inhibitory potency	–
